The record followed here is ChEMBL document CHEMBL1155418, “Synthesis and structure-activity relationships of N3-pyridylpyrazinones as corticotropin-releasing factor-1 (CRF1) receptor antagonists” (Bioorg Med Chem Lett, 2010).

SMILES strings stand for the structures.

Data set [1] has as its target T1, Corticotropin-releasing factor receptor 1 (Rattus norvegicus, UniProt P35353).
T1 sequence (P35353 whole entry): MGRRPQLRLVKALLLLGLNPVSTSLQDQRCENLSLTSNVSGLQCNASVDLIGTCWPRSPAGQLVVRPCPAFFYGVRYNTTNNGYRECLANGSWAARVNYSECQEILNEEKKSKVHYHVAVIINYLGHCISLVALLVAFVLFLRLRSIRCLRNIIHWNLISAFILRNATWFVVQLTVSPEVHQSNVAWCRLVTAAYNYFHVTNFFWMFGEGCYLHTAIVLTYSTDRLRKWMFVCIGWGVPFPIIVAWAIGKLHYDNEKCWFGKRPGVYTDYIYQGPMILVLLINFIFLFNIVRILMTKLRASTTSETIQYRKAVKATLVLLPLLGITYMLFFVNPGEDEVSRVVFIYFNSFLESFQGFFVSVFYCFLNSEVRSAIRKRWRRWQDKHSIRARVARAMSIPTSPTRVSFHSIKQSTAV
Put plainly: Displacement of [125I]Tyr-ovine-CRF from CRF1 receptor in rat frontal cortex homogenate by gamma counting. The format is tissue-based. On the technique in general: Displacement assays read how much labelled ligand stays bound in the presence of the test substance.

A further data set is filed under the species Rattus norvegicus. Put plainly: Metabolic stability in rat liver microsomes assessed as compound remaining after 10 mins. Background: Microsomes from liver hold many membrane-bound enzymes, among them those of drug oxidation.
The species named for another data set is Homo sapiens. Put plainly: Metabolic stability in human liver microsomes assessed as compound remaining after 10 mins.
The nature of data set [2]: Dissociation constant, pKa at pH 2 to 11 by spectrophotometric titration method. The format is physicochemical. In outline:
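pKa determined by a spectrophotometric titration method.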

A word on the IC50: it is the concentration that inhibits the measured activity by half. Read a low IC50 as greater potency in that assay. What is called share remaining is the share of the starting amount still present when the sample was taken. In turn, `CCOc1nc(C)c(Nc2nc(Cl)cn([C@H](C)C3CC3)c2=O)cc1C` had an IC50 in data set [1] of 2.7 nM. Moreover, the fraction remaining at 10 min in the data set filed under Rattus norvegicus turned out to be 81%; in the data set filed under Homo sapiens, 93%.

In data set [1], `COc1nc(C)c(Nc2nc(Cl)cn([C@H](C)C3CC3)c2=O)c(OC)n1` yielded a 50% inhibitory concentration (IC50) of 240 nM. The amount remaining at 10 min in the data set listed under Rattus norvegicus was 81%; in the data set listed under Homo sapiens, 86%.

In data set [1], `CC[C@H](C)[C@H](NC(=O)[C@H](CC(=O)O)NC(=O)[C@H](CC(C)C)NC(=O)[C@H](CC(C)C)NC(=O)[C@H](CCCCN)NC(=O)[C@H](CCCN=C(N)N)NC(=O)[C@H](CC(N)=O)NC(=O)[C@H](CO)NC(=O)[C@H](Cc1cnc[nH]1)NC(=O)[C@H](C)NC(=O)[C@H](CCC(N)=O)NC(=O)[C@H](CCC(N)=O)NC(=O)[C@H](C)NC(=O)[C@H](CC(C)C)NC(=O)[C@H](CCC(N)=O)NC(=O)[C@H](CC(=O)O)NC(=O)[C@H](C)NC(=O)[C@H](CCCCN)NC(=O)[C@@H](NC(=O)[C@H](CCSC)NC(=O)[C@H](CCC(=O)O)NC(=O)[C@H](CC(C)C)NC(=O)[C@@H](NC(=O)[C@H](CCC(=O)O)NC(=O)[C@H](CCCN=C(N)N)NC(=O)[C@H](CC(C)C)NC(=O)[C@H](CC(C)C)NC(=O)[C@H](Cc1cnc[nH]1)NC(=O)[C@H](Cc1ccccc1)NC(=O)[C@@H](NC(=O)[C@H](CC(C)C)NC(=O)[C@H](CC(=O)O)NC(=O)[C@H](CC(C)C)NC(=O)[C@H](CO)NC(=O)[C@@H](NC(=O)[C@@H]1CCCN1C(=O)[C@@H]1CCCN1C(=O)[C@H](CCC(=O)O)NC(=O)[C@H](CCC(N)=O)NC(=O)[C@@H](N)CO)[C@@H](C)CC)[C@@H](C)O)C(C)C)[C@@H](C)O)C(=O)N[C@@H](C)C(N)=O` yielded a 50% inhibitory concentration (IC50) of 2.9 nM.

The term pKa denotes the negative logarithm of the acid dissociation constant. Low readings indicate a group that gives up its proton readily, high ones a group that holds its proton tightly. In data set [1], `COc1cc(C)c(Nc2nc(Cl)cn([C@H](C)C3CC3)c2=O)c(C)n1` showed a half-inhibitory concentration (IC50) of 12 nM. The compound further showed a pKa in data set [2] of 3.8. Besides, the figures for the fraction remaining at 10 min in the data set listed under Rattus norvegicus and in the data set listed under Homo sapiens were 81% and 79%, respectively.

`COc1ccc(Nc2nc(Cl)cn([C@H](C)C3CC3)c2=O)c(C)n1` had a half-maximal inhibitory concentration (IC50) in data set [1] of 11 nM. For the same compound, the pKa in data set [2] amounted to 3.2. In addition, the fraction remaining at 10 min in the data set listed under Rattus norvegicus amounted to 60%; in the data set filed under Homo sapiens, 89%.

Take `COc1ccc(Nc2nc(Cl)cn([C@H](C)C3CC3)c2=O)c(OC)n1`: in data set [1], the half-maximal inhibitory concentration (IC50) was 17 nM. Besides, the amount remaining at 10 min amounted to 25% in the data set filed under Rattus norvegicus and 43% in the data set listed under Homo sapiens.

In the case of `Cc1cc(Nc2nc(Cl)cn([C@H](C)C3CC3)c2=O)c(C)nc1N(C)C`, in data set [1], the IC50 is 0.68 nM. The amount remaining at 10 min in the data set filed under Rattus norvegicus is 29%; in the data set filed under Homo sapiens, 54%.

For `Cc1cc(C)c(Nc2nc(Cl)cn([C@H](C)C3CC3)c2=O)c(C)n1`, in data set [1], the IC50 is 65 nM. In addition, the pKa in data set [2] is 7.9. Besides, the share remaining at 10 min in the data set filed under Rattus norvegicus was 76%; in the data set listed under Homo sapiens, 87%.

In data set [1], `Cc1cc(Nc2nc(Cl)cn([C@H](C)C3CC3)c2=O)c(C)nc1N1CCCC1` registered an IC50 of 6.8 nM. Further, the values for the amount remaining at 10 min in the data set filed under Rattus norvegicus and in the data set filed under Homo sapiens were 26% and 57%, respectively.

The compound `Cc1nc(C(F)(F)F)ccc1Nc1nc(Cl)cn([C@H](C)C2CC2)c1=O` gave an IC50 in data set [1] of 720 nM.

As for `COc1nc(C(F)(F)F)c(Nc2nc(Cl)cn([C@H](C)C3CC3)c2=O)cc1C`, the IC50 in data set [1] was determined as 1.2 nM.

`Cc1nc(OC(F)F)ccc1Nc1nc(Cl)cn([C@H](C)C2CC2)c1=O` yielded a half-inhibitory concentration (IC50) in data set [1] of 1.2 nM. Besides, the pKa in data set [2] is < 2.

Regarding `Cc1cc(OC(F)F)nc(C)c1Nc1nc(Cl)cn([C@H](C)C2CC2)c1=O`, the 50% inhibitory concentration (IC50) in data set [1] came out at 2.1 nM. The pKa in data set [2] was < 2. The amount remaining at 10 min is 84% in the data set listed under Rattus norvegicus and 89% in the data set listed under Homo sapiens.

In turn, `COC[C@@H](C1CC1)n1cc(Cl)nc(Nc2ccc(OC(F)F)nc2C)c1=O` registered an IC50 in data set [1] of 0.8 nM.

`COC[C@H](C1CC1)n1cc(Cl)nc(Nc2ccc(OC(F)F)nc2C)c1=O` displayed an IC50 in data set [1] of 1.2 nM.

`COC[C@H](C1CC1)n1cc(Cl)nc(Nc2c(C)cc(OC(F)F)nc2C)c1=O` yielded an IC50 in data set [1] of 4.7 nM.

With `COc1nc(C)nc(C#N)c1Nc1nc(Cl)cn([C@H](C)C2CC2)c1=O`, the IC50 in data set [1] amounted to 140 nM.

On to `COC[C@@H](C1CC1)n1cc(Cl)nc(Nc2c(C)nc(OC)nc2OC)c1=O`, for which the IC50 in data set [1] was 31 nM. Also, the amount remaining at 10 min in the data set filed under Rattus norvegicus worked out at 25%; in the data set filed under Homo sapiens, 71%.

`COC[C@H](C1CC1)n1cc(Cl)nc(Nc2c(C)nc(OC)nc2OC)c1=O`: the IC50 in data set [1] was determined as 90 nM. The amount remaining at 10 min in the data set listed under Rattus norvegicus came out at 18%; in the data set filed under Homo sapiens, 45%.

In data set [1], `COc1ccc(Nc2nc(Cl)cn([C@H](C)C3CC3)c2=O)c(C(F)(F)F)n1` had an IC50 of 1.6 nM. Besides, the pKa in data set [2] is < 2.

The compound `COc1nc(C)c(Nc2nc(Cl)cn([C@H](C)C3CC3)c2=O)cc1C` had a pKa in data set [2] of 3.6. Besides, the fraction remaining at 10 min worked out at 55% in the data set listed under Rattus norvegicus and 77% in the data set filed under Homo sapiens.

As for `Cc1cc(Nc2nc(Cl)cn([C@H](C)C3CC3)c2=O)c(C)nc1OC(F)F`, in data set [2], the pKa is < 2. For the same compound, the fraction remaining at 10 min in the data set filed under Rattus norvegicus worked out at 86%; in the data set filed under Homo sapiens it was 100%.
